Results from ChEMBL document CHEMBL4725436, “Gibberellin JRA-003: A Selective Inhibitor of Nuclear Translocation of IKKα” (ACS Med Chem Lett, 2020).

Tests used:
CA46 = experiment: Cytotoxicity against human CA46 cells assessed as reduction in cell viability measured after 24 hrs by CellTiter-Glo luminescent assay; assay type: functional, cell-based; conditions: CA46, 24 h
Summary of the method: (§1)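 High-throughput viability screen of test agents across a panel of 22 cancerous and noncancerous human cell lines. Viability was read by CellTiter-Glo luminescence.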

[1] = Inhibition of IKKalpha/IKKbeta in human HEK293T cells transfected with firefly luciferase gene assessed as inhibition of TNF-alpha-stimulated NF-kappaB signalling preincubated for 1 hr followed by TNF alpha stimulation measured after 3 hrs by luciferase reporter gene assay; assay type: cell-based; conditions: HEK-293T
Summary of the method: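 Commercial NF-κB-driven luciferase reporter assay in HEK 293T cells stimulated with TNFα. EC50 was derived from the luminescence readout.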

HEK-293T = experiment: Cytotoxicity against human HEK293T cells assessed as reduction in cell viability measured after 24 hrs by CellTiter-Glo luminescent assay; assay type: cell-based; summary of the method: as §1
[2] = Cytotoxicity against human Hs578Bst cells assessed as reduction in cell viability measured after 24 hrs by CellTiter-Glo luminescent assay; assay type: cell-based; summary of the method: as §1
[3] = Cytotoxicity against human Hs888Lu cells assessed as reduction in cell viability measured after 24 hrs by CellTiter-Glo luminescent assay; assay type: cell-based; summary of the method: as §1
[4] = Cytotoxicity against human Hs895SK cells assessed as reduction in cell viability measured after 24 hrs by CellTiter-Glo luminescent assay; assay type: cell-based; conditions: Hs 895.Sk; summary of the method: as §1
[5] = Cytotoxicity against human Hs895T cells assessed as reduction in cell viability measured after 24 hrs by CellTiter-Glo luminescent assay; assay type: functional, cell-based; summary of the method: as §1
Hs-578T = experiment: Cytotoxicity against human Hs-578T cells assessed as reduction in cell viability measured after 24 hrs by CellTiter-Glo luminescent assay; assay type: functional, cell-based; summary of the method: as §1
PSN1 = experiment: Cytotoxicity against human PSN1 cells assessed as reduction in cell viability measured after 24 hrs by CellTiter-Glo luminescent assay; assay type: functional, cell-based; conditions: PSN1, 24 h; summary of the method: as §1
HCC1599 = experiment: Cytotoxicity against human HCC1599 cells assessed as reduction in cell viability measured after 24 hrs by CellTiter-Glo luminescent assay; assay type: functional, cell-based; conditions: HCC1599, 24 h; summary of the method: as §1
RCK8 = experiment: Cytotoxicity against human RC-K8 cells assessed as reduction in cell viability measured after 24 hrs by CellTiter-Glo luminescent assay; assay type: functional, cell-based; conditions: RCK8, 24 h; summary of the method: as §1
SUD4 = experiment: Cytotoxicity against human SU-DHL-4 cells assessed as reduction in cell viability measured after 24 hrs by CellTiter-Glo luminescent assay; assay type: functional, cell-based; conditions: SU-DHL-4, 24 h; summary of the method: as §1
NCI-H446 = experiment: Cytotoxicity against human NCI-H446 cells assessed as reduction in cell viability measured after 24 hrs by CellTiter-Glo luminescent assay; assay type: functional, cell-based; conditions: NCI-H446, 24 h; summary of the method: as §1

EC50 [1] | Compound | EC50 (CA46) | IC50 (HEK-293T) | IC50 [2] | IC50 [3] | EC50 [4] | IC50 [5] | EC50 (Hs-578T) | IC50 (PSN1) | EC50 (HCC1599) | EC50 (RCK8) | EC50 (SUD4) | EC50 (NCI-H446) | IC50 (CA46) | IC50 [4] | IC50 (Hs-578T) | IC50 (HCC1599) | IC50 (RCK8) | IC50 (SUD4) | IC50 (NCI-H446)
55 µM | C=C1C(=O)[C@@]2(C)CC[C@@H]3c4cccc(C)c4[C@H](C(=O)OC)[C@@]13C2 | 0.46 µM | > 10 µM | > 10 µM | > 10 µM | 9.5 µM | > 10 µM | 4.8 µM | > 10 µM | 1.1 µM | 1.9 µM | 0.69 µM | 2.9 µM | – | – | – | – | – | – | –
> 100 µM | C=C1C[C@]23C[C@@]1(O)CC[C@@H]2c1cccc(C)c1[C@@H]3C(=O)OC | – | > 10 µM | > 10 µM | > 10 µM | – | > 10 µM | – | > 10 µM | – | – | – | – | > 10 µM | > 10 µM | > 10 µM | > 10 µM | > 10 µM | > 10 µM | > 10 µM
> 100 µM | C=C1C[C@]23C[C@@]1(O)CC[C@H]2c1ccc(O)c(C)c1[C@@H]3C(=O)OC | – | > 10 µM | > 10 µM | > 10 µM | – | > 10 µM | – | > 10 µM | – | – | – | – | > 10 µM | > 10 µM | > 10 µM | > 10 µM | > 10 µM | > 10 µM | > 10 µM
> 100 µM | C=C1C[C@]23C[C@@]1(O)CC[C@H]2c1cc2c(C(=O)O)coc2c(C)c1[C@@H]3C(=O)O | – | > 10 µM | > 10 µM | > 10 µM | – | > 10 µM | – | > 10 µM | – | – | – | – | > 10 µM | > 10 µM | > 10 µM | > 10 µM | > 10 µM | > 10 µM | > 10 µM
> 100 µM | Cc1cccc2c1[C@H](C(=O)O)[C@@]13CC(=O)[C@@](C)(CC[C@H]21)C3 | – | > 10 µM | > 10 µM | > 10 µM | – | > 10 µM | – | > 10 µM | – | – | – | – | > 10 µM | > 10 µM | > 10 µM | > 10 µM | > 10 µM | > 10 µM | > 10 µM
> 100 µM | C=C1[C@@H]2OC(=O)[C@H]3c4c(C)cccc4[C@@H]4CC[C@]1(O)C[C@@]243 | – | > 10 µM | > 10 µM | > 10 µM | – | > 10 µM | – | > 10 µM | – | – | – | – | > 10 µM | > 10 µM | > 10 µM | > 10 µM | > 10 µM | > 10 µM | > 10 µM
> 100 µM | C=C1C[C@]23C[C@@]1(O)CC[C@H]2c1cc2c(C(=O)OC)coc2c(C)c1[C@@H]3C(=O)OC | – | > 10 µM | > 10 µM | > 10 µM | – | > 10 µM | – | > 10 µM | – | – | – | – | > 10 µM | > 10 µM | > 10 µM | > 10 µM | > 10 µM | > 10 µM | > 10 µM
> 100 µM | C=C1C[C@]23C[C@@]1(O)CC[C@H]2c1cc(Br)c(O/C=C/C(=O)OC)c(C)c1[C@@H]3C(=O)OC | – | > 10 µM | > 10 µM | > 10 µM | – | > 10 µM | – | > 10 µM | – | – | – | – | > 10 µM | > 10 µM | > 10 µM | > 10 µM | > 10 µM | > 10 µM | > 10 µM
> 100 µM | C=C1[C@@H](O)[C@]23C[C@@]1(O)CC[C@H]2[C@@]12C=C[C@H](O)[C@@](C)(C(=O)O1)[C@H]2[C@@H]3C(=O)OC | – | > 10 µM | > 10 µM | > 10 µM | – | > 10 µM | – | > 10 µM | – | – | – | – | > 10 µM | > 10 µM | > 10 µM | > 10 µM | > 10 µM | > 10 µM | > 10 µM
> 100 µM | COC(=O)[C@H]1c2c(C)cccc2[C@@H]2CC[C@@]3(C)C[C@]21CC3=O | – | > 10 µM | > 10 µM | > 10 µM | – | > 10 µM | – | > 10 µM | – | – | – | – | > 10 µM | > 10 µM | > 10 µM | > 10 µM | > 10 µM | > 10 µM | > 10 µM
> 100 µM | COC(=O)/C=C/Oc1ccc2c(c1C)[C@H](C(=O)OC)[C@@]13CC(=O)[C@@](C)(CC[C@@H]21)C3 | – | > 10 µM | > 10 µM | > 10 µM | – | > 10 µM | – | > 10 µM | – | – | – | – | > 10 µM | > 10 µM | > 10 µM | > 10 µM | > 10 µM | > 10 µM | > 10 µM
57 µM | C=C1[C@@H]2OC(=O)[C@H]3[C@@H]4[C@@]5(C)C(=O)C=C[C@@]4(OC5=O)[C@@H]4CC[C@]1(O)C[C@]234 | 3.7 µM | > 10 µM | > 10 µM | > 10 µM | – | > 10 µM | – | > 10 µM | 5.5 µM | 4.3 µM | 3 µM | 5.9 µM | – | > 10 µM | > 10 µM | – | – | – | –
> 100 µM | C=C1C[C@]23C[C@@]1(O)CC[C@H]2c1ccc(O/C=C/C(=O)OC)c(C)c1[C@@H]3C(=O)OC | – | > 10 µM | > 10 µM | > 10 µM | – | > 10 µM | – | > 10 µM | – | – | – | – | > 10 µM | > 10 µM | > 10 µM | > 10 µM | > 10 µM | > 10 µM | > 10 µM
> 100 µM | C=C1[C@@H](O)[C@]23C[C@@]1(O)CC[C@@H]2c1cccc(C)c1[C@@H]3C(=O)OC | – | > 10 µM | > 10 µM | > 10 µM | – | > 10 µM | – | > 10 µM | – | – | – | – | > 10 µM | > 10 µM | > 10 µM | > 10 µM | > 10 µM | > 10 µM | > 10 µM
> 100 µM | COC(=O)[C@H]1c2c(ccc(O)c2C)[C@@H]2CC[C@@]3(C)C[C@]21CC3=O | – | > 10 µM | > 10 µM | > 10 µM | – | > 10 µM | – | > 10 µM | – | – | – | – | > 10 µM | > 10 µM | > 10 µM | > 10 µM | > 10 µM | > 10 µM | > 10 µM
> 100 µM | COC(=O)[C@H]1c2c(cc3ccoc3c2C)[C@@H]2CC[C@@]3(C)C[C@]21CC3=O | – | > 10 µM | > 10 µM | > 10 µM | – | > 10 µM | – | > 10 µM | – | – | – | – | > 10 µM | > 10 µM | > 10 µM | > 10 µM | > 10 µM | > 10 µM | > 10 µM
> 100 µM | C=C1[C@@H](O)[C@]23C[C@@]1(O)CC[C@H]2c1ccc(O)c(C)c1[C@@H]3C(=O)OC | – | > 10 µM | > 10 µM | > 10 µM | – | > 10 µM | – | > 10 µM | – | – | – | – | > 10 µM | > 10 µM | > 10 µM | > 10 µM | > 10 µM | > 10 µM | > 10 µM
